Columns and labels:
KLE cells [1] = assay: Annexin V-FITC/PI apoptosis assay in KLE cells; assay type: cell-based, human; details: for pro-apoptotic effect (early apoptotic cell population relative to untreated cells): 50 μM, without α-NF, 24, 48 and 72 h; for concentration dependence of pro-apoptotic effect: 10, 50 and 100 μM, without α-NF, 72 h
Outline: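 KLE cells grown in DMEM/F-12 (1:1) with 10% FBS were seeded in 6-well plates and used on day 7 post-seeding. Prodrug was given without α-NF at 50 μM for 24, 48 or 72 h, or at 10, 50 or 100 μM for 72 h. Controls received no prodrug. Cells were double-stained with Annexin V-FITC/PI and run on flow cytometry. % early apoptotic cells was compared with untreated controls by one-way ANOVA with Dunnett post test. Triplicate or quadruplicate.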

[2] = Resazurin cytotoxicity assay in HepaRG cells; assay type: cell-based; details: human
Outline: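 HepaRG cells grown 2 weeks in Growth medium, then 2 weeks in Differentiation medium, then seeded at 5,000 cells/well. Prodrug given at 0–100 μM with medium changed daily for 69 h. Resazurin (0.01% w/v) added for a further 3 h (72 h total). Fluorescence read at ex 565/em 595 nm. IC50 from variable-slope dose-response fit. Controls: 0.1% DMSO vehicle and 2% Triton X-100.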

KLE cells [3] = assay: Cell cycle analysis; assay type: cell-based, human; details: 72 h; for % of cells in >4N / % of cells in G0/G1 / % of cells in G2/M / % of cells in S / % of cells in Sub-G1: mean ± SD; for cell cycle effects in CYP1B1-inhibited KLE cells / cell cycle effect in KLE cells compared to untreated cells: 10 and 100 μM
Outline: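 KLE cells, day 7 post-seeding, exposed to 10 or 100 μM prodrug with or without 10 μM α-NF for 72 h; untreated cells received no prodrug. Cells harvested, fixed in 70% (v/v) ethanol at −20°C overnight, then stained with PI/RNase buffer for 30 min at room temperature. DNA content read by flow cytometry. Run in triplicate or quadruplicate.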

[4] = Resazurin cytotoxicity assay in CYP1B1-transfected HEK293T cells; assay type: cell-based; details: human, HEK293T cells transfected with CYP1B1
[5] = Resazurin cytotoxicity assay in wild-type HEK293T cells; assay type: cell-based; details: human
Outline: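 Untransfected HEK293T cells in DMEM with 10% FBS, seeded at 5,000 cells/well and held 24 h. Prodrug given at 0–100 μM with medium changed daily for 69 h. Resazurin (0.01% w/v) added for a further 3 h (72 h total). Fluorescence read at ex 565/em 595 nm. IC50 from variable-slope dose-response fit. Controls: 0.1% DMSO vehicle and 2% Triton X-100.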

[6] = after the 14th daily oral administration of 6 mg/kg, vervet monkeys; cited from earlier work
CYP1B1 = assay: EROD activity assay in KLE cells; assay type: cell-based; details: human, probe 7-ER (0.8 μM)
KLE cells [7] = assay type: cell-based
[8] = 100 μM prodrug, with 10 μM α-NF

| SMILES | pro-apoptotic effect (early apoptotic cell population relative to untreated cells) (KLE cells [1]) | concentration dependence of pro-apoptotic effect (KLE cells [1]) | % of cells in >4N (KLE cells [3]; 10 μM prodrug, with 10 μM α-NF) [%] | % of cells in G0/G1 (KLE cells [3]; 10 μM prodrug, with 10 μM α-NF) [%] | % of cells in G2/M (KLE cells [3]; 10 μM prodrug, with 10 μM α-NF) [%] | % of cells in S (KLE cells [3]; 10 μM prodrug, with 10 μM α-NF) [%] | % of cells in Sub-G1 (KLE cells [3]; 10 μM prodrug, with 10 μM α-NF) [%] | % of cells in >4N (KLE cells [3]; 10 μM prodrug, without α-NF) [%] | % of cells in G0/G1 (KLE cells [3]; 10 μM prodrug, without α-NF) [%] | % of cells in G2/M (KLE cells [3]; 10 μM prodrug, without α-NF) [%] | % of cells in S (KLE cells [3]; 10 μM prodrug, without α-NF) [%] | % of cells in Sub-G1 (KLE cells [3]; 10 μM prodrug, without α-NF) [%] | % of cells in >4N (KLE cells [3]; [8]) [%] | % of cells in G0/G1 (KLE cells [3]; [8]) [%] | % of cells in G2/M (KLE cells [3]; [8]) [%] | % of cells in S (KLE cells [3]; [8]) [%] | % of cells in Sub-G1 (KLE cells [3]; [8]) [%] | % of cells in >4N (KLE cells [3]; 100 μM prodrug, without α-NF) [%] | % of cells in G0/G1 (KLE cells [3]; 100 μM prodrug, without α-NF) [%] | % of cells in G2/M (KLE cells [3]; 100 μM prodrug, without α-NF) [%] | also measured |
| --- | --- | --- | --- | --- | --- | --- | --- | --- | --- | --- | --- | --- | --- | --- | --- | --- | --- | --- | --- | --- | --- |
| CONC(=N)c1ccc(-c2ccc(-c3ccc(C(=N)NOC)cn3)o2)cc1 [DB844, N-methoxy-6-{5-[4-(N-methoxyamidino)phenyl]-furan-2-yl}-nicotinamidine] | significant increase in the early apoptotic cell population | concentration-dependent pro-apoptotic effects | 4.9 ± 0.9 | 41.1 ± 1.5 | 40.7 ± 2.9 | 7.9 ± 1.5 | 4.1 ± 1.1 | 6.3 ± 1.9 | 38.7 ± 2.1 | 47.3 ± 0.5 | 8.0 ± 1.4 | 4.6 ± 0.8 | 3.4 ± 0.6 | 43.3 ± 0.4 | 41.8 ± 1.1 | 5.6 ± 0.7 | 4.3 ± 0.9 | 3.7 ± 0.9 | 43.9 ± 1.2 | 40.6 ± 1.3 | IC50 at 72 h [2]: 76.3 ± 1.6 µM; % of cells in S (KLE cells [3]; 100 μM prodrug, without α-NF): 6.6 ± 1.1 %; % of cells in Sub-G1 (KLE cells [3]; 100 μM prodrug, without α-NF): 5.3 ± 1.5%; cell cycle effects in CYP1B1-inhibited KLE cells (KLE cells [3]; with 10 μM α-NF): absent; cell cycle effect in KLE cells compared to untreated cells (KLE cells [3]; without α-NF): concentration-dependent G0/G1 cell cycle arrest; IC50 at 72 h [4]: 38.8 ± 0.9 µM; IC50 at 72 h [5]: 37.9 ± 0.9 µM; average maximal plasma concentration [6]: 0.43 µM |
| O=c1cc(-c2ccccc2)oc2c1ccc1ccccc12 [α-NF, α-naphthoflavone] |  |  |  |  |  |  |  |  |  |  |  |  |  |  |  |  |  |  |  |  | inhibition at 24 h, 1 μM (CYP1B1): 81%; cytotoxic effect on KLE cells (KLE cells [7]; α-NF up to 15 μM): did not show any cytotoxic effect |
| CON=C(N)c1ccc(-c2ccc(-c3ccc(C(N)=NOC)cc3)o2)cc1 [DB289, 2,5-bis[4-amidinophenyl]furan-bis-O-methylamidoxime] | significant increase in the early apoptotic cell population | concentration-dependent pro-apoptotic effects | 5.3 ± 1.0 | 39.5 ± 0.6 | 39.3 ± 2.9 | 9.8 ± 1.4 | 5.4 ± 0.0 | 1.7 ± 0.6 | 40.0 ± 1.7 | 45.0 ± 5.2 | 5.3 ± 1.1 | 5.1 ± 1.4 | 3.6 ± 0.4 | 43.2 ± 3.4 | 42.4 ± 2.6 | 6.1 ± 1.1 | 4.7 ± 1.0 | 4.5 ± 1.3 | 43.2 ± 0.8 | 39.5 ± 0.2 | % of cells in S (KLE cells [3]; 100 μM prodrug, without α-NF): 8.3 ± 1.0 %; % of cells in Sub-G1 (KLE cells [3]; 100 μM prodrug, without α-NF): 4.5 ± 0.7%; cell cycle effects in CYP1B1-inhibited KLE cells (KLE cells [3]; with 10 μM α-NF): absent; cell cycle effect in KLE cells compared to untreated cells (KLE cells [3]; without α-NF): concentration-dependent G0/G1 cell cycle arrest; viability of KLE cells (KLE cells [7]; 50 μM prodrug, KLE cells without α-NF, normalized to vehicle control): 21% |

Source: paper PMC8559613 (Journal of biomolecular screening, 2016)
